Screens as filed in PubChem BioAssay.
FLuc act counter: affects firefly luciferase, flagging false hits in luciferase stimulation screens; P08659; ATPlite luciferase biochemical, luminescence, 10 min; 0 = ATP-free wells, 1 = DMSO control; activation factor at 10 µM; 200,000 tested, under 10 active; AID 1027;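 active means luciferase activation factor, scaled between plate controls, of at least 2 with compound at 10 µM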
Target sequence (P08659 whole entry, looked up): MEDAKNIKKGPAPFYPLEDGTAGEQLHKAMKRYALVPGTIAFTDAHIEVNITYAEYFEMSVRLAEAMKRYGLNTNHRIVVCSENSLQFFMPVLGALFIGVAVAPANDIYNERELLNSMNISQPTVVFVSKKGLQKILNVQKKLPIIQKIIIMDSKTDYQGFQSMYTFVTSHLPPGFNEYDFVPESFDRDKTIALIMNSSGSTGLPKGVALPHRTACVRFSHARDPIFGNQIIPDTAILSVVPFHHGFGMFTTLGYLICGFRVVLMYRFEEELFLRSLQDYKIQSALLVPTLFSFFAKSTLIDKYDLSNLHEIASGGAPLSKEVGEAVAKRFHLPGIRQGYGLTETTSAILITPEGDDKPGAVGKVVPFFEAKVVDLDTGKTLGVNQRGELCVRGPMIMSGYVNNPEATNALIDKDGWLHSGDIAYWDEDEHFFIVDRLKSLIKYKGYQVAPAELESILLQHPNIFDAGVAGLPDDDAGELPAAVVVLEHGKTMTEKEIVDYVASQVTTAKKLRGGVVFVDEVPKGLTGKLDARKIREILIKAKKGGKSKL
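Material: Luciferase/luciferin reagent mix | Doses: Test compounds dosed from 2 mM stocks in 100% DMSO | Timing: 10 min incubation after luciferase reagent addition, room temperature | Measured by: Luminescence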
PPC-1+TRAIL kill: PPC-1 cancer cell killing with TRAIL present; PPC-1 cells + TRAIL, ATPLite viability luminescence; cell killing (% activity), % at 4 µM or 5 µM; 220,000 tested, 0.41% active;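 active means cell killing above 50% in the first pass at 4 µM, then a duplicate retest at 5 µM averaging 50% or more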;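 further: plate controls were cells with TRAIL plus DMSO for no effect and medium-only wells lacking cells for full effect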
C8 TRAIL sens: caspase-8 TRAIL sensitization | NB7+C8 cells + TRAIL, ATPlite viability luminescence | inhibition (viability loss, TRAIL sensitization), % at 10 µM | 360,000 tested, 1% active;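 active means compounds causing at least 50% loss of cell viability in the single-dose screen, relative to plate controls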
FLuc inh counter: Photinus pyralis luciferase inhibition counter-screen; P08659; ATPLite firefly luciferase biochemical luminescence, 10 min; inhibition, % at 10 µM; 200,000 tested, 1.5% active; AID 1006;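 active means inhibition above about 50% when tested at 10 µM, limit read from the data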
* marks the source's active call; other numbers are inactive results; nt = not tested or not shown; ! = not active in a repeat. Most compounds without a hit are left out; they make up all but 1.5% or so of the library.

SMILES	FLuc act counter	PPC-1+TRAIL kill	C8 TRAIL sens	FLuc inh counter
CC1C(=O)Nc2ccccc2N1C(=O)c1ccc(O)cc1 (stereo unspecified)	nt	nt	-2	nt
O=C(c1ccc2c(c1)OCO2)C1CCCN(Cc2ccc(OC(F)F)cc2)C1 (stereo unspecified)	nt	nt	13	nt
CCn1nc(C(=O)OCC(=O)c2ccc(F)cc2)c2ccccc2c1=O	1	nt	-11	-3
COc1ccc(N/C=C/C(=O)c2ccccc2)cc1	nt	nt	71*	nt
C=CCN1C(=O)c2ccc(C(=O)N3CCN(S(=O)(=O)c4ccccc4Br)CC3)cc2C1=O	nt	nt	2	nt
Oc1ccccc1C1NN=C(c2ccccc2)S1 (stereo unspecified)	nt	nt	70*	nt
Cc1ccc2nc3ccc(N4CCCC4)nn3c(=O)c2c1	0.7	10	-2	28
COc1cc2c(cc1OC)C(C1C(=O)CC(C)(C)CC1=O)N(C(=O)CCl)CC2 (stereo unspecified)	1.1	12	-11	-6
COc1ccc(Nc2nc(N3CCOCC3)nc(N3CCOCC3)n2)cc1Cl	nt	nt	-6	nt
CC(=O)N(Cc1ccccc1)c1c(N)nc(N)[nH]c1=O	nt	nt	-7	nt
Cc1ccc(NC(=S)N2CCCC(c3nc4ccccc4[nH]3)C2)cc1 (stereo unspecified)	1	-16	-3	-2
CCC(C)Sc1ccc([C@@H]2[C@H]3C(=O)N(CC)C(=O)[C@H]3[C@]3(C(=O)OC)CCCCN23)cc1 (stereo partly specified)	nt	nt	4	nt
O=C(Nc1c(Cl)cc2c(c1Cl)Cc1cc([N+](=O)[O-])ccc1-2)C(Cl)Cl	nt	nt	86*	nt
O=C(COC(=O)c1ccccc1)c1ccc(Br)cc1	0.4	15	3	56*
Nc1nc(SCc2ccccc2)c2[nH]cnc2n1	nt	nt	-7	nt
CC(=O)OCCn1c([N+](=O)[O-])cnc1C=[N+]([O-])C1CCCCC1	nt	nt	-1	nt
O=C(NNC(=O)c1cc(OCC(F)(F)F)ccc1OCC(F)(F)F)c1cccc(C(F)(F)F)c1	1.1	-14	52*	-6
CN(C)C(=O)c1ccc(NC(=O)COc2cccc3c2OC(C)(C)C3)cc1	nt	nt	-10	nt
CCn1c(SCC(=O)NC2CCCC2)nnc1C(C)NC(=O)c1ccccc1Br (stereo unspecified)	nt	nt	0	nt
COc1ccc2cc(/C=N/NC(=O)c3ccc(CN(c4cccc(Cl)c4Cl)S(C)(=O)=O)cc3)c(Cl)nc2c1	1	51*	11	-4
Cc1ccc(C(=O)N2CCN(C34CC5CC(CC(C5)C3)C4)CC2)o1	nt	nt	8	nt
COc1ccc(C(=O)Nc2nnc(S(=O)(=O)N3CCOCC3)s2)cc1	nt	nt	-4	nt
Cc1cccc(NC(=O)CSc2nc3nc(C)cc(C)n3n2)c1	nt	nt	-15	nt
c1ccc(-c2noc(-c3ccc4ccccc4c3)n2)cc1	0.3	22	55*	68*
CN(C)c1ccc(N=Nc2ccccc2C(=O)OCC(=O)N(C)c2ccccc2)cc1	0.3	33	32	65*
SMILES	FLuc act counter	PPC-1+TRAIL kill	C8 TRAIL sens	FLuc inh counter
O=C(Nc1ccc2c(c1)OCCO2)c1c(F)cccc1F	0.6	18	2	40
CCc1ccc(NC(=O)Nc2cccc(OC)c2)cc1	0.5	26	28	52*
CCC(=O)N1CCN(c2ccc(NC(=O)c3ccc([N+](=O)[O-])o3)cc2Cl)CC1	1	31	70*	-4
COc1ccc(NC(=O)c2c(N)no[n+]2[O-])cc1	1	25	4	-2
C=Cc1ccc(Cn2c(C)c(C(=O)NCc3cccc(C(F)(F)F)c3)sc2=O)cc1	nt	nt	51*	nt
CSc1n[nH]c(NCc2ccc(C)cc2)n1	0.4	25	31	60*
CCCc1nnc2n1N=C(c1ccc(C)cc1)CS2	nt	nt	18	nt
CC(C)CN(C(=O)CN1C(=O)NC(c2ccccc2)(c2ccccc2)C1=O)C1CCS(=O)(=O)C1 (stereo unspecified)	nt	nt	-8	nt
CCc1nc2ccccc2n1Cc1ccc(OC)c(OC)c1	1.1	6	5	-7
COc1cc(NC(=O)C(C)(C)C)c(C(=O)OCC(=O)Nc2cc(C)on2)cc1OC	nt	nt	7	nt
CCc1ccc(C(=O)Cn2ccsc2=N)cc1	nt	nt	59*	nt
C[C@H]1COC(=O)[C@@H](Cc2ccc(F)cc2)C/C=C\C[C@@H](CC(=O)N[C@@H](CO)Cc2ccccc2)C(=O)N1	nt	nt	-15	nt
CC1=C(C(=O)N(C(C)C)C(C)C)CC(CC(=O)NCCN2CCOCC2)C(=O)N1CCC1=CCCCC1 (stereo unspecified)	nt	nt	-16	nt
N/C(=N\OC(=O)c1cccc2ccccc12)c1ccccn1	nt	31	56*	nt
CSc1ccc(CNc2ccccc2)cc1	1	10	nt	-4
O=C(Nc1ccc(NC(=O)c2ccc3c(c2)OCCO3)cc1)c1ccccc1	nt	nt	32	nt
CC1(C)Oc2ccc(NC(=O)c3ccco3)cc2O1	0.4	28	28	63*
CC1CN(CCOc2ccccc2C(C)C)CC(C)O1 (stereo unspecified)	nt	nt	-11	nt
Cc1ccc(S(=O)(=O)NC2CCCCCCC2)cc1	nt	nt	-10	nt
CCCc1ccc(C(=O)O/N=C(\N)c2ccccn2)cc1	nt	nt	89*	nt
N#Cc1ccc(C(=O)Nc2nc3ccccc3[nH]2)cc1	nt	nt	39	nt
C/C(=N\NC(=O)c1ccccc1O)c1ccc(Br)s1	0.2	41	54*	79*
COc1ccc(C(=O)Nc2cc(C)on2)cc1	0.3	47	57*	73*
CC(C)Oc1ccc(C(=O)Nc2nc3ccccc3[nH]2)cc1	nt	nt	92*	nt
CC(C)n1cnc2c(NCc3ccccc3)cc(N[C@H](C)CO)cc21	nt	nt	60*	nt
SMILES	FLuc act counter	PPC-1+TRAIL kill	C8 TRAIL sens	FLuc inh counter
FC(F)(F)C1=Nc2cccc3cccc(c23)N1	nt	nt	51*	nt
C=C(C)CSc1nnc2n(Cc3ccccc3)c(=O)c3c4c(sc3n12)CCC4	1	9	85*	-3
COc1ccc(C2C(O)C(c3c[nH]c4ccccc34)=NN2C(=O)CCl)cc1 (stereo unspecified)	nt	nt	96*	nt
Cc1ccc(OCC(=O)N(Cc2ccccc2)c2c(N)n(Cc3ccccc3)c(=O)[nH]c2=O)c(C)c1	nt	nt	7	nt
Cc1ccc(/C=C(\C#N)C(=O)Nc2ccccn2)o1	0.3	5	30	68*
CCn1c(N)nc2c1c(=O)n(C)c(=O)n2C	1	12	12	0
Cc1ccc(-n2c(C)cc(C(=O)CSc3n[nH]c(N)n3)c2C)cc1	0.7	20	10	26
O=C(Nc1ccc(-c2ccc3nncn3n2)cc1)C1CCCC1	0.5	3	28	52*
Cc1ccc(CNC(=O)CN(C(=O)N2CCN(C)CC2)S(=O)(=O)c2ccc(C)cc2)cc1	nt	nt	10	nt
CC(C)C[C@@H](C(=O)NCc1ccco1)N1C(=O)N2CCc3c([nH]c4ccccc34)[C@@]2(C)C1=O	nt	nt	2	nt
CCCN(C(=O)CCOc1ccc(C(C)(C)C)cc1)c1c(N)n(Cc2ccccc2)c(=O)[nH]c1=O	nt	nt	-14	nt
CSc1ccc(C2NN=C(c3ccccc3)S2)cc1 (stereo unspecified)	nt	nt	84*	nt
C=CCN=c1scc(-c2ccccc2)n1/N=C/c1ccccn1	0.6	30	53*!	45
O=C(NC(=O)c1ccccc1)Nc1ccccn1	nt	nt	89*	nt
Cc1ccc(C(=O)CSc2nnnn2C(C)C)c(C)c1	0.5	19	21	54*
COc1ccc(/C=C(\C#N)C(=O)OCC(=O)Nc2ccc(-c3nc4ccc(C)cc4s3)cc2)cc1	0.6	40	54*	44
